ChEMBL document CHEMBL1136324, “The total synthesis of an aurone isolated from Uvaria hamiltonii: aurones and flavones as anticancer agents” (Bioorg Med Chem Lett, 2003)

Assays:
K562 [1] = experiment: Inhibitory activity against K562 human chronic myelogenous leukemia cell line using MTT assay after 5 days incubation of the compound; assay type: functional, cell-based; conditions: K562, 120 h
How it was run: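 K562 cells exposed to drug for 5 days at 37 °C; growth read by MTT assay. IC50 taken as concentration giving 50% inhibition of cell growth.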

Tubulin alpha chain = Tubulin alpha chain (Sus scrofa, UniProt P02550); experiment: Concentration that cause a 50% inhibition in tubulin assembly as measured by an increase in turbidity using microtubule assembly assay
K562 [2] = experiment: Effect on G0-G1 phase of the cell cycle by flow cytometry; assay type: functional, Homo sapiens
How it was run: (§1)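 Cell-cycle phase distribution measured by flow cytometry in drug-treated cells, compared with untreated control.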

K562 [3] = experiment: Effect on G2/M phase of the cell cycle by flow cytometry; assay type: functional, Homo sapiens; how it was run: as §1
K562 [4] = experiment: Effect on S phase of the cell cycle by flow cytometry; assay type: functional, Homo sapiens; how it was run: as §1
Tubulin = Tubulin (Sus scrofa, UniProt P02554+P02550); experiment: Ability to inhibit the binding of [3H]colchicine to porcine tubulin; assay type: protein assay

Tubulin alpha chain, sequence (P02550 whole entry, looked up): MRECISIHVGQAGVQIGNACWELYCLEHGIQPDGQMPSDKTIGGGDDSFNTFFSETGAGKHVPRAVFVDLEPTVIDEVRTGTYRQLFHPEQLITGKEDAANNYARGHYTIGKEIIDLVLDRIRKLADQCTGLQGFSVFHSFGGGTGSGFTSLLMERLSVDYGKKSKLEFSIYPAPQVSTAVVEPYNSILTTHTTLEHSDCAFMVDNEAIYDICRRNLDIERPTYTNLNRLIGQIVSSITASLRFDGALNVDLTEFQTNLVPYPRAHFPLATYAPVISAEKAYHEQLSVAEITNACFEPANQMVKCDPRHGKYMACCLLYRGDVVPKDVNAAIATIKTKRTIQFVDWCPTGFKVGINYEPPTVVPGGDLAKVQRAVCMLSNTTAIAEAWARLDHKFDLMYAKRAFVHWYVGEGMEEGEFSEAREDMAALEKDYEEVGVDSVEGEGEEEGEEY

SMILES | IC50 (K562 [1]) | IC50 (Tubulin alpha chain) | IC50 (Tubulin) | Activity (K562 [2]) | Activity (K562 [3]) | Activity (K562 [4])
COc1cc2c(c(OC)c1OC)O/C(=C\c1cc(F)c(OC)c(F)c1)C2=O | 0.15 µM | – | – | – | – | –
COc1cc2c(c(OC)c1OC)O/C(=C\c1ccc(O)c(O)c1)C2=O | 9.7 µM | > 50 µM | – | 45 | 39 | 16
COc1ccc(/C=C2\Oc3c(cc(OC)c(OC)c3OC)C2=O)cc1 | 0.15 µM | – | – | – | – | –
COc1ccc(/C=C2\Oc3c(cc(OC)c(OC)c3OC)C2=O)cc1F | 0.11 µM | > 50 µM | – | 12 | 77 | 11
COc1ccc(/C=C2\Oc3cc(OC)c(OC)c(OC)c3C2=O)cc1 | > 50 µM | – | – | – | – | –
COc1ccc(-c2cc(=O)c3cc(OC)c(OC)c(OC)c3o2)cc1 | 0.83 µM | – | – | – | – | –
COc1ccc(/C=C2\Oc3c(cc(OC)c(OC)c3OC)C2=O)cc1O | 0.05 µM | 22 µM | 60 µM | 17 | 69 | 14
COc1ccc(-c2cc(=O)c3c(OC)c(OC)c(OC)cc3o2)cc1F | > 50 µM | > 50 µM | – | – | – | –
COc1ccc(-c2cc(=O)c3c(OC)c(OC)c(OC)cc3o2)cc1 | 42 µM | – | – | – | – | –
COc1ccc(/C=C(\C)C(=O)c2cc(OC)c(OC)c(OC)c2)cc1O | 0.0002 µM | 0.5 µM | – | 10 | 83 | 7

More lines, main results first:

IC50 (K562 [1]) | IC50 (Tubulin alpha chain) | IC50 (Tubulin) | SMILES | Activity (K562 [2]) | Activity (K562 [3]) | Activity (K562 [4])
18 µM | > 50 µM | – | COc1ccc(/C=C2\Oc3cc(OC)c(OC)c(OC)c3C2=O)cc1O | – | – | –
> 50 µM | – | – | COc1cc2c(c(OC)c1OC)C(=O)/C(=C/c1cc(F)c(OC)c(F)c1)O2 | – | – | –
0.59 µM | > 50 µM | – | COc1ccc(-c2cc(=O)c3cc(OC)c(OC)c(OC)c3o2)cc1F | – | – | –
0.04 µM | 25 µM | 40 µM | COc1ccc(-c2cc(=O)c3cc(OC)c(OC)c(OC)c3o2)cc1O | 52 | 38 | 11
12 µM | > 50 µM | – | COc1cc2c(c(OC)c1OC)C(=O)/C(=C/c1ccc(O)c(O)c1)O2 | 57 | 25 | 18
22 µM | > 50 µM | – | COc1ccc(-c2cc(=O)c3c(OC)c(OC)c(OC)cc3o2)cc1O | – | – | –
> 50 µM | > 50 µM | – | COc1ccc(/C=C2\Oc3cc(OC)c(OC)c(OC)c3C2=O)cc1F | – | – | –
